Data taken from ChEMBL document CHEMBL3286182, “4-aminoquinolone piperidine amides: noncovalent inhibitors of DprE1 with long residence time and potent antimycobacterial activity” (J Med Chem, 2014).
≈ marks a conversion by molar mass, not a printed value. Calls of active or inactive are those of the source. The rule behind the calls is not given here.

Columns and labels:
[1] = system: Mycolicibacterium smegmatis; assay: Binding affinity to Mycobacterium smegmatis recombinant DprE1 assessed as residence time
Method in brief: (§1)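 Progress curves (fluorescence vs time) recorded at several inhibitor concentrations with 75 nM Msm DprE1 in the FAD/HRP/Amplex Red coupled assay, pH 8.5, 25 °C. A single-step reversible slow-binding model was fitted globally, with vs and vi fitted per concentration and koff and Kiapp shared. Half-life and residence time were derived from koff.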

Staphylococcus aureus = assay: Antimicrobial activity against Staphylococcus aureus ARC517 at 100 uM; format: functional, organism-based
Method in brief: (§2)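 Nonmycobacterial panel of Candida albicans, Gram-negative and Gram-positive pathogens.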

[2] = system: Mycobacterium tuberculosis; assay: Antimycobacterial activity against Mycobacterium tuberculosis over expressing TopA after 5 days by standard microdilution method; format: functional; details: 120 h
[3] = Inhibition of Mycobacterium smegmatis DprE1 Y321H mutant using farnesylphosphoryl-beta-D-ribofuranose as substrate assessed as conversion of amplex red to resorufin after 30 mins; set-up: species or system Mycolicibacterium smegmatis
Method in brief: (§3)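 Recombinant M. smegmatis DprE1 (thioredoxin-6His fusion), wild type or Y321H, 75 nM. Enzyme was preincubated 30 min in FAD assay mix: 50 mM glycylglycine pH 8.5, 200 mM potassium glutamate, 10 μM FAD, 0.002% Brij-35, 2% DMSO. Reaction was started with 300 μM farnesylphosphoryl-β-D-ribofuranose, 0.01 mg/mL HRP and 50 μM amplex red at 25 °C.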

Haemophilus influenzae [4] = assay: Antimicrobial activity against Haemophilus influenzae ARC446 at 100 uM; format: functional, organism-based; method in brief: as §2
[5] = Initial plasma concentration in Wistar rat at 2 mg/kg, iv; format: ADME, organism-based; set-up: dose 2 mg/kg, route intravenous
Method in brief: (§4)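 Male Wistar rats given a single dose, 2 mg/kg intravenously or 10 mg/kg orally. Plasma concentration followed over time, n = 2 per compound. Parameters taken from the plasma curves: C0 (iv), Cmax (oral), AUC0−∞, elimination half-life, plasma clearance, Vss and oral bioavailability.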

[6] = system: Mycolicibacterium smegmatis; assay: Antimicrobial activity against Mycobacterium smegmatis mc2155 at 100 uM; format: functional, organism-based; details: str. MC2 155
[7] = Permeability of the compound from basolateral to apical side in human Caco2 cells; format: ADME, cell-based; details: Caco-2, read-out: permeability
Pseudomonas aeruginosa [8] = assay: Antimicrobial activity against Pseudomonas aeruginosa ARC546 at 100 uM; format: functional, organism-based; method in brief: as §2
[9] = Elimination half life in Wistar rat at 2 mg/kg, iv; format: ADME, organism-based; set-up: dose 2 mg/kg, route intravenous; details: in vivo, read-out: beta t1/2 (converted); method in brief: as §4
[10] = system: Mycobacterium tuberculosis; assay: Antimycobacterial activity against Mycobacterium tuberculosis over expressing DprE1 after 5 days by standard microdilution method; format: functional; details: 120 h
Escherichia coli [11] = assay: Antimicrobial activity against Escherichia coli ARC523 at 100 uM; format: functional, organism-based; method in brief: as §2
[12] = Cytotoxicity against human A549 cells after 72 hrs by resazurin based fluorescence assay; format: cell-based; details: read-out: MIC
Method in brief: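 Cytotoxicity read as MMIC, the MIC on the A549 cell line.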

[13] = system: Mycobacterium tuberculosis; assay: Antimycobacterial activity against Mycobacterium tuberculosis over expressing InhA after 5 days by standard microdilution method; format: functional; details: 120 h
[14] = system: Mycobacterium tuberculosis; assay: Bactericidal activity against Mycobacterium tuberculosis H37Rv after 3 days relative to control; format: functional
[15] = Solubility of the compound in 0.1 M phosphate buffer at pH 7.4 after 24 hrs by UV and MS analysis; format: physicochemical
[16] = Inhibition of Mycobacterium smegmatis recombinant DprE1 using farnesylphosphoryl-beta-D-ribofuranose as substrate assessed as conversion of amplex red to resorufin after 30 mins; set-up: species or system Mycolicibacterium smegmatis
Method in brief: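 Msm DprE1 (thioredoxin-6His fusion of Msm Rv3790) at 75 nM, preincubated 30 min with 10 μM FAD. Buffer: 50 mM glycylglycine pH 8.5, 200 mM potassium glutamate, 0.002% Brij-35, 2% DMSO, 25 °C. Started with 300 μM farnesylphosphoryl-β-D-ribofuranose, 0.01 mg/mL HRP and 50 μM Amplex Red.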

[17] = molecular target: Voltage-gated inwardly rectifying potassium channel KCNH2 (Homo sapiens, UniProt Q12809); assay: Inhibition of human ERG by medium-throughput electrophysiology
Chain of Voltage-gated inwardly rectifying potassium channel KCNH2 (Q12809 whole entry): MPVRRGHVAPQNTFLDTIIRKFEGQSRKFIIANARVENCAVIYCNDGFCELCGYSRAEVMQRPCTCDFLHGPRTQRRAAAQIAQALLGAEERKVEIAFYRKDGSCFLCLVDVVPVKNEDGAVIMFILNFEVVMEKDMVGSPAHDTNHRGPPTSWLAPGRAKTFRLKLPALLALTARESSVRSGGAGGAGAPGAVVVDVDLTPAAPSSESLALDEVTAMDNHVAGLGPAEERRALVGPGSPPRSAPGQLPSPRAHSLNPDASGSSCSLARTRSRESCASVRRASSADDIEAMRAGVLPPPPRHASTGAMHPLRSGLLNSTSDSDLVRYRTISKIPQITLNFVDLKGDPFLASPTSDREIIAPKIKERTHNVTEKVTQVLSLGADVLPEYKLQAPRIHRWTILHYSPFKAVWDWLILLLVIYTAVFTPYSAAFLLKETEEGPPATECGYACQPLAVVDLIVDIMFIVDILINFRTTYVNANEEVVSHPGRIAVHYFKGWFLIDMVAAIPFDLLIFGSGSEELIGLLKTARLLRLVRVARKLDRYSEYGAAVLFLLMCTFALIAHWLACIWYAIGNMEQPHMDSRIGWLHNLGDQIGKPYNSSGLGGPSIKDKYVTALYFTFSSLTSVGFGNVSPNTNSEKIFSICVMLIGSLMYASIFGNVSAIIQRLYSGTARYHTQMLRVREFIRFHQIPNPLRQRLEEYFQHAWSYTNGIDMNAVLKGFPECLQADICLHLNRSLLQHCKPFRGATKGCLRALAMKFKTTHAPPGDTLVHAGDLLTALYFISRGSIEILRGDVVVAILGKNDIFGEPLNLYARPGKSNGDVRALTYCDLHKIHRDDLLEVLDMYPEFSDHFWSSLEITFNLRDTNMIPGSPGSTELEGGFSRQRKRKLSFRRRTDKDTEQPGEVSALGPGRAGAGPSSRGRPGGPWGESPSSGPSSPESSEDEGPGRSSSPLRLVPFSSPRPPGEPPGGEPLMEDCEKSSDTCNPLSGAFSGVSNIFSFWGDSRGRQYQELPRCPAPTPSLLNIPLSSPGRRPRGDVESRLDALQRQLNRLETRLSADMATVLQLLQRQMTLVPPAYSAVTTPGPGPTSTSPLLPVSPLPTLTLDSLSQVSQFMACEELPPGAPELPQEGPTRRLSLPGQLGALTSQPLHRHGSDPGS

[18] = Intrinsic clearance in human liver microsomes at 1 uM up to 30 mins by LC-MS/MS analysis; format: ADME; details: read-out: CLH
[19] = system: Mycobacterium tuberculosis; assay: Antimycobacterial activity against Mycobacterium tuberculosis H37Rv at >MIC after 21 to 28 days; format: functional
[20] = AUC (0 to infinity) in Wistar rat at 10 mg/kg, po; format: ADME, organism-based; set-up: time infinity, dose 10 mg/kg, route oral; details: plasma; method in brief: as §4
[21] = system: Mycolicibacterium smegmatis; assay: Antimicrobial activity against Mycobacterium smegmatis ATCC 607 at 100 uM; format: functional, organism-based
[22] = Cmax in Wistar rat at 10 mg/kg, po; format: ADME, organism-based; set-up: dose 10 mg/kg, route oral; details: in vivo; method in brief: as §4
[23] = Octanol-water partition coefficient, log D of the compound by shake-flask method; format: physicochemical
Klebsiella pneumoniae = assay: Antimicrobial activity against Klebsiella pneumoniae ARC1865 at 100 uM; format: functional, organism-based; method in brief: as §2
[24] = Intrinsic clearance in rat cryopreserved hepatocytes assessed per 10^6 cells at 1 uM up to 120 mins by LC-MS/MS analysis; format: ADME, cell-based, Hepatocyte; details: read-out: CLH
[25] = system: Mycolicibacterium smegmatis; assay: Binding affinity to Mycobacterium smegmatis recombinant DprE1 assessed as dissociation constant; method in brief: as §1
Escherichia coli [26] = assay: Antimicrobial activity against Escherichia coli ARC524 at 100 uM; format: functional, organism-based; method in brief: as §2
Haemophilus influenzae [27] = assay: Antimicrobial activity against Haemophilus influenzae ARC158 at 100 uM; format: functional, organism-based; method in brief: as §2
[28] = Volume of distribution at steady state in Wistar rat at 2 mg/kg, iv; format: ADME, organism-based; set-up: dose 2 mg/kg, route intravenous; details: in vivo, read-out: Vdss; method in brief: as §4
[29] = system: Mycolicibacterium smegmatis; assay: Ratio of IC50 for Mycobacterium smegmatis DprE1 Y321H mutant to IC50 for Mycobacterium smegmatis recombinant wild type DprE1; method in brief: as §3
[30] = system: Mycolicibacterium smegmatis; assay: Binding affinity to Mycobacterium smegmatis recombinant DprE1 assessed as half life; method in brief: as §1
[31] = Elimination half life in Wistar rat at 10 mg/kg, po; format: ADME, organism-based; set-up: dose 10 mg/kg, route oral; details: in vivo, read-out: beta t1/2 (converted); method in brief: as §4
[32] = Fraction unbound in human plasma at 20 uM after 18 hrs by equilibrium dialysis method; format: ADME, cell-free
Streptococcus pneumoniae = assay: Antimicrobial activity against Streptococcus pneumoniae ARC548 at 100 uM; format: functional, organism-based; method in brief: as §2
[33] = system: Mycobacterium tuberculosis; assay: Antimycobacterial activity against Mycobacterium tuberculosis over expressing PimA after 5 days by standard microdilution method; format: functional; details: 120 h
[34] = system: Mycobacterium tuberculosis; assay: Antimycobacterial activity against Mycobacterium tuberculosis H37Rv after 5 days by standard microdilution method; format: functional; details: 120 h
[35] = system: Mycobacterium tuberculosis; assay: Bactericidal activity against Mycobacterium tuberculosis H37Rv after 7 days relative to control; format: functional
[36] = Oral bioavailability in Wistar rat at 10 mg/kg; format: ADME, organism-based; details: in vivo; method in brief: as §4
[37] = Clearance in Wistar rat at 2 mg/kg, iv; format: ADME, organism-based; set-up: dose 2 mg/kg, route intravenous; details: in vivo; method in brief: as §4
Pseudomonas aeruginosa [38] = assay: Antimicrobial activity against Pseudomonas aeruginosa ARC545 at 100 uM; format: functional, organism-based; method in brief: as §2
[39] = AUC (0 to infinity) in Wistar rat at 2 mg/kg, iv; format: ADME, organism-based; set-up: dose 2 mg/kg, route intravenous, time infinity; details: plasma; method in brief: as §4
Candida albicans = assay: Antimicrobial activity against Candida albicans ARC527 at 100 uM; format: functional, organism-based; method in brief: as §2
[40] = Permeability of the compound from apical to basolateral side in human Caco2 cells; format: ADME, cell-based; details: Caco-2, read-out: permeability
[41] = system: Mycobacterium tuberculosis; assay: Antimycobacterial activity against Mycobacterium tuberculosis H37Rv under hypoxic condition after 6 days by resazurin assay; format: functional; details: 144 h

Cn1ncc(C(=O)N2CCC(Nc3cc(=O)[nH]c4cc(F)c(F)cc34)CC2)c1Cl
TIME [1]: 2.53 h | Activity (Staphylococcus aureus): inactive | MIC [2]: 0.4 µM (≈ 0.169 µg/mL) | IC50 [3]: > 10 µM | Activity (Haemophilus influenzae [4]): inactive | C0 [5]: 4900 nM | Activity [6]: inactive | Papp B→A [7]: 11 ×10⁻⁶ cm/s | Activity (Pseudomonas aeruginosa [8]): inactive | half-life [9]: 0.5 h | MIC [10]: > 50 µM | Activity (Escherichia coli [11]): inactive | MCC at 72 h [12]: > 100 µM | MIC [13]: 0.4 µM (≈ 0.169 µg/mL) | LCK [14]: 3 | solubility at 24 h [15]: 26 µM (≈ 11 µg/mL) | IC50 [16]: 0.006 µM | IC50 [17]: > 100 µM | microsomal CLint at 1 µM [18]: 12.5 µL/min/mg | MBC [19]: 0.8 µM (≈ 0.337 µg/mL) | AUC(0-inf) [20]: 0.04 µM·h | Activity [21]: inactive | Cmax [22]: 20 nM | logD [23]: 2.2 | Activity (Klebsiella pneumoniae): inactive | hepatocyte CLint at 1 µM [24]: 2.4 µL/min/1e6 cells | Kdiss [25]: 0.00011 s⁻¹ | Activity (Escherichia coli [26]): inactive | Activity (Haemophilus influenzae [27]): inactive | Vd [28]: 0.9 L/kg | fold change (FC) [29]: > 143 | T1/2 [30]: 1.75 h | half-life [31]: 1.1 h | fraction unbound at 18 h, 20 µM [32]: 0.4 | Activity (Streptococcus pneumoniae): inactive | MIC [33]: 0.4 µM (≈ 0.169 µg/mL) | MIC [34]: 0.4 µM (≈ 0.169 µg/mL) | LCK [35]: 4 | bioavailability [36]: 0.3% | clearance [37]: 34.4 mL/min/kg | Activity (Pseudomonas aeruginosa [38]): inactive | AUC(0-inf) [39]: 1.2 µM·h | Activity (Candida albicans): inactive | Papp A→B [40]: 0.2 ×10⁻⁶ cm/s | IC80 [41]: > 100 µM
